What was measured:
MDR1 [1] = assay: Apparent permeability across apical to basolateral side in MDCK cells expressing MDR1 (unknown origin) at 1 uM; type: ADME, cell-based, Canis lupus familiaris; settings: dog
How it was run: (§1)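 MDR1-transfected MDCK cell monolayers. Compound tested at 1 µM. Apparent permeability measured in both directions, apical to basolateral and basolateral to apical. Efflux ratio taken from the two directional permeabilities.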

MDR1 [2] = assay: Apparent permeability across basolateral to apical side in MDCK cells expressing MDR1 (unknown origin) at 1 uM; type: ADME, cell-based, Canis lupus familiaris; settings: dog; how it was run: as §1
[3] = Cmax in Wistar rat plasma at 2 mg/kg, po; type: ADME, organism-based; parameters: dose 2 mg/kg, route oral
How it was run: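 Male Wistar rats dosed iv at 0.2 mg/kg or po at 2 mg/kg. In the inhibited arm, the broad CYP inhibitor aminobenzotriazol was given orally 2 h before dosing. Clearance, Vss and half-life derived from plasma concentrations after the iv dose; Cmax and Tmax from the po dose.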

[4] = Tmax in Wistar rat plasma at 2 mg/kg, po administered 2 hrs after aminobenzotriazol-treatment; type: ADME, organism-based
How it was run: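 Rats dosed orally with the CYP inhibitor aminobenzotriazol 2 h before the iv dose of 0.2 mg/kg. Oral dose was 2 mg/kg.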

Rattus norvegicus [5] = assay: Anticonvulsant activity in WAG/Rij rat model of generalized nonconvulsive absence-like epilepsy assessed as decrease in total duration of spontaneous seizures at 100 mg/kg, po administered as single dose at beginning of nocturnal active phase measured over 12 hrs by radiotelometry relative to vehicle control
Cytochrome P450 2D6 = Cytochrome P450 2D6 (Homo sapiens, UniProt P10635); assay: Inhibition of CYP2D6 (unknown origin)
[6] = molecular target: Voltage-dependent T-type calcium channel subunit alpha-1H (Homo sapiens, UniProt O95180); assay: Inhibition of recombinant T-type calcium channel Cav3.2 (unknown origin) expressed in HEK293 cells assessed as inhibition of CaCl2-induced calcium influx preincubated for 3 mins prior CaCl2 addition by Fluo-4-AM dye-based FLIPR assay; type: cell-based
How it was run: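 HEK293 cells stably expressing Cav3.2, plated overnight at 37°C, loaded 1 h at 37°C with 3 µM Fluo-4-AM in HBSS/Hepes pH 7.4, then washed. Compound in TEAC buffer (100 mM tetraethylammonium chloride, pH 7.2), 3-fold series from 10 µM to 0.05 nM, 3 min before CaCl2 to a final 10 mM. IC50 fitted sigmoidally to the fluorescence AUC against vehicle signal; mean of at least two independent experiments.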

[7] = Intrinsic clearance in rat hepatocytes; type: ADME, cell-based, Hepatocyte
[8] = Drug uptake in Wistar rat CSF at 10 mg/kg, po measured after 3 hrs; type: ADME, organism-based, Cerebrospinal fluid; settings: read-out: Drug uptake
How it was run: (§2)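 Male Wistar rats given oral doses of 10, 30 or 100 mg/kg. Plasma, brain and CSF collected at 1 h, and at 3 h for the 10 mg/kg dose; compound concentrations measured in each.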

Rattus norvegicus [9] = assay: Cardiovascular toxicity in spontaneously hypertensive rat assessed as increase in PR interval of ECG at 100 mg/kg, po; type: organism-based; settings: in vivo
How it was run: (§3)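 Conscious, freely moving male spontaneously hypertensive rats with telemetry recording MAP, HR and ECG. Single oral dose (5 ml/kg) given as a suspension in 0.5% w/v methylcellulose in water, in the morning during the sleep phase. Vehicle controls run in parallel, n = 8 per group.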

[10] = molecular target: Voltage-dependent L-type calcium channel subunit alpha-1C (Homo sapiens, UniProt Q13936); assay: Inhibition of recombinant […] calcium channel Cav1.2 (unknown origin) expressed in HEK293 cells assessed as inhibition of Kcl-induced calcium influx preincubated for 3 mins prior CaCl2 addition by Fluo-4-AM dye-based FLIPR assay; type: cell-based
How it was run: (§4)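 HEK293 cells stably expressing the channel, seeded overnight and loaded 1 h at 37°C with 3 µM Fluo-4-AM. Compounds given as a 3-fold dilution series from 10 µM to 0.05 nM and incubated 3 min. For T-type channels, dilutions in TEAC buffer and stimulation with 10 mM final CaCl2. For Cav1.2, dilutions in assay buffer and stimulation with 20 mM final KCl. IC50 from area under the fluorescence trace against vehicle; mean of at least two experiments.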

[11] = Metabolic stability in mouse microsomes measured per mg protein; type: ADME, Microsome
Rattus norvegicus [12] = assay: Anticonvulsant activity in WAG/Rij rat model of generalized nonconvulsive absence-like epilepsy assessed as decrease in number of spontaneous seizures at 100 mg/kg, po administered as single dose at beginning of nocturnal active phase measured over 12 hrs by radiotelometry relative to vehicle control
[13] = Cmax in Beagle dog plasma at 10 mg/kg, po; type: ADME, organism-based, Canis lupus familiaris; parameters: dose 10 mg/kg, route oral
How it was run: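 Beagle dogs given a single oral dose of 10 mg/kg; plasma Cmax and Tmax determined.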

Rattus norvegicus [14] = assay: Cardiovascular toxicity in spontaneously hypertensive rat assessed as reduction in heart rate at 100 mg/kg, po within 6 hrs post dose; type: organism-based; settings: in vivo; how it was run: as §3
[15] = Oral bioavailability in Wistar rat plasma at 2 mg/kg; type: ADME, organism-based
[16] = Fraction unbound in rat plasma; type: ADME, cell-free
Rattus norvegicus [17] = assay: Cardiovascular toxicity in spontaneously hypertensive rat assessed as reduction in heart rate at 100 mg/kg, po; type: organism-based; settings: in vivo; how it was run: as §3
Rattus norvegicus [18] = assay: Cardiovascular toxicity in spontaneously hypertensive rat assessed as induction of AV block type 2 at 100 mg/kg, po by telemetry method; type: organism-based; settings: in vivo; how it was run: as §3
[19] = molecular target: Voltage-dependent T-type calcium channel subunit alpha-1I (Homo sapiens, UniProt Q9P0X4); assay: Inhibition of T-type calcium channel Cav3.3 (unknown origin) expressed in HEK293 cells assessed as calcium influx by Fluo-4-AM dye-based FLIPR assay; type: cell-based; how it was run: as §4
[20] = Fraction unbound in Wistar rat microsomes; type: ADME, Microsome
[21] = Drug uptake in Wistar rat CSF at 10 mg/kg, po measured after 1 hr; type: ADME, organism-based, Cerebrospinal fluid; settings: read-out: Drug uptake; how it was run: as §2
MDR1 [22] = assay: Efflux ratio of permeability in MDCK cells expressing MDR1 (unknown origin); type: ADME, cell-based, Canis lupus familiaris; settings: dog; how it was run: as §1
Cytochrome P450 2C9 = Cytochrome P450 2C9 (Homo sapiens, UniProt P11712); assay: Inhibition of CYP2C9 (unknown origin); type: ADME
Rattus norvegicus [23] = organism: Rattus norvegicus; assay: Inhibition of Wistar rat brain neuronal sodium channel assessed as reduction in peak inward current at 10 uM measured during first peak
How it was run: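 Cortical neurons from E18 Wistar rat embryos, cultured 9-15 days, recorded by manual patch clamp from a holding potential of -80 mV. K+ currents: one 50-ms step to 0 mV, fast as peak outward and slow as end-of-pulse current. Na+ currents: train of fifteen 10-ms steps to 0 mV, peak inward current read at the first and last pulses. Effects read at least 180 s after application.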

[24] = Plasma concentration in Wistar rat at 30 mg/kg, po measured after 1 hr; type: ADME, organism-based
[25] = Drug uptake in Wistar rat brain at 10 mg/kg, po measured after 3 hrs; type: ADME, organism-based; settings: read-out: Drug uptake; how it was run: as §2
[26] = Drug uptake in Wistar rat CSF at 100 mg/kg, po measured after 1 hr; type: ADME, organism-based, Cerebrospinal fluid; settings: read-out: Drug uptake; how it was run: as §2
Rattus norvegicus [27] = assay: Anticonvulsant activity in WAG/Rij rat model of generalized nonconvulsive absence-like epilepsy assessed as decrease in duration of spontaneous seizures at 100 mg/kg, po administered as single dose at beginning of nocturnal active phase measured over 4 hrs by radiotelometry relative to vehicle control
[28] = Drug uptake in Wistar rat CSF at 30 mg/kg, po measured after 1 hr; type: ADME, organism-based, Cerebrospinal fluid; settings: read-out: Drug uptake; how it was run: as §2

Chain of Voltage-dependent L-type calcium channel subunit alpha-1C (Q13936 whole entry): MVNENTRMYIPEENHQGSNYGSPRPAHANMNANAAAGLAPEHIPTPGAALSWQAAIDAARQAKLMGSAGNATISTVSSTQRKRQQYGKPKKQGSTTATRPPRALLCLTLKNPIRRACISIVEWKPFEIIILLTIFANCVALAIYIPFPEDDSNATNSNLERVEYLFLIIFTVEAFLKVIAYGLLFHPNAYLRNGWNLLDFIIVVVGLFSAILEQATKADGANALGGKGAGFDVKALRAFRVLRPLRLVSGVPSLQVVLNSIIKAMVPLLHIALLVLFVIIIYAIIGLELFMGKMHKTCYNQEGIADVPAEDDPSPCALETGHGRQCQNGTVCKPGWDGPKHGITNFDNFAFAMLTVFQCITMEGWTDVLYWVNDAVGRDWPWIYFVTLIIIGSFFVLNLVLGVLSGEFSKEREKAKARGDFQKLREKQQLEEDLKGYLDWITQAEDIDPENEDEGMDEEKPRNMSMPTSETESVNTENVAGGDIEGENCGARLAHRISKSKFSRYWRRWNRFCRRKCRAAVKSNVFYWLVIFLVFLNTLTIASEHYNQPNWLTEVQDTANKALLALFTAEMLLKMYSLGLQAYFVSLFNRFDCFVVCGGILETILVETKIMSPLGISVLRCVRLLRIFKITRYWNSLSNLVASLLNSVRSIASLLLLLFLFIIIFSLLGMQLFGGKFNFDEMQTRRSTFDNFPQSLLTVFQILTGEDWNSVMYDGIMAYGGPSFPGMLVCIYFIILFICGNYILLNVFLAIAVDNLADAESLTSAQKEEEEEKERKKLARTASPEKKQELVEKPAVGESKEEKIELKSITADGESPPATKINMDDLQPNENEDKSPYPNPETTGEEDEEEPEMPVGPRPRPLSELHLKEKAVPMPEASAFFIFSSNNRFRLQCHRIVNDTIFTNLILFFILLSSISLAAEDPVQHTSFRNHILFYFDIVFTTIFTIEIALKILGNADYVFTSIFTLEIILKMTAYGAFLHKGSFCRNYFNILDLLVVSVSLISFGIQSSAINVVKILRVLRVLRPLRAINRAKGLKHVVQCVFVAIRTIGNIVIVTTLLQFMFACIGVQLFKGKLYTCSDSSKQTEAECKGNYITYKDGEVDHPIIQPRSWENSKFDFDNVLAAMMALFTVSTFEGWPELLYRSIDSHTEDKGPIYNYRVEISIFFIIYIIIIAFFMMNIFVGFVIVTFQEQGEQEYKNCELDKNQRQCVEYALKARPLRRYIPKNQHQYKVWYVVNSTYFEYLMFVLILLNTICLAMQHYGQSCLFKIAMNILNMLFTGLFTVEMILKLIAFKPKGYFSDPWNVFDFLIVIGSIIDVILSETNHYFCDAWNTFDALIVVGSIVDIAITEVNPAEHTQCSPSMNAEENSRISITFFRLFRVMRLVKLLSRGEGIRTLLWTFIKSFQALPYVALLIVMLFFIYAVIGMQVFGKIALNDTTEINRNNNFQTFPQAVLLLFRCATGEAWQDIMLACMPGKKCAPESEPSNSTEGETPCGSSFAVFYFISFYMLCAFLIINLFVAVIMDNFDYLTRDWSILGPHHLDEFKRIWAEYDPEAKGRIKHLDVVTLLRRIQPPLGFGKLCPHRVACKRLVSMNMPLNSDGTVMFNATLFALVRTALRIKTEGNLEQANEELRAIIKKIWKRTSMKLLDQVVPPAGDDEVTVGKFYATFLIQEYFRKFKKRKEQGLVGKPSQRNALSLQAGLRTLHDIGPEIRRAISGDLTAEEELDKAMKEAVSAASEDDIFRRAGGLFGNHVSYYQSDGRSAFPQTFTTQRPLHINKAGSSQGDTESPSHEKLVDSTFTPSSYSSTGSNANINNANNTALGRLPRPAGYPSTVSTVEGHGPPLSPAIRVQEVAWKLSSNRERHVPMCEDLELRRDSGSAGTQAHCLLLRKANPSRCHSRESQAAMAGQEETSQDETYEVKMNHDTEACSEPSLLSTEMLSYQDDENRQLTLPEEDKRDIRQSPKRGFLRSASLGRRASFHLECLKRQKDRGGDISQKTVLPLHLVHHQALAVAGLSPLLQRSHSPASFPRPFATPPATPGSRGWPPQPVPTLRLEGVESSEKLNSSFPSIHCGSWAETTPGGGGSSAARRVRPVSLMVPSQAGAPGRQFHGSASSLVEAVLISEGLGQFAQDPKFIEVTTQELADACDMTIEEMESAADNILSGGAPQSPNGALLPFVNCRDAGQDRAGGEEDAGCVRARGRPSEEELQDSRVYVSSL
Chain of Cytochrome P450 2D6 (P10635 whole entry): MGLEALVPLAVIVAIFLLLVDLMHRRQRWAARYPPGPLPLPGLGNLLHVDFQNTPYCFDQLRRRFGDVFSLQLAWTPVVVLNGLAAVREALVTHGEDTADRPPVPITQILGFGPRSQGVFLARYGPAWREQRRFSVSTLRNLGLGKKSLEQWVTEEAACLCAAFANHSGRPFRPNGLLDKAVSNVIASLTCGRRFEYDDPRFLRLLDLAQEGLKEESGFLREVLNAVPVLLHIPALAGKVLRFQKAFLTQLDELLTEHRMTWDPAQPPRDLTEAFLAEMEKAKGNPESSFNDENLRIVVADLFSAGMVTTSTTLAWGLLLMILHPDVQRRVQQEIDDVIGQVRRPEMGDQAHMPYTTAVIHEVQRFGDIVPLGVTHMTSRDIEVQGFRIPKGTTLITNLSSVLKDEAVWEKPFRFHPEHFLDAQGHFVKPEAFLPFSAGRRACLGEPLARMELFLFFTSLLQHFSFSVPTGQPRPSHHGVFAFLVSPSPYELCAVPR
Chain of Voltage-dependent T-type calcium channel subunit alpha-1H (O95180 whole entry): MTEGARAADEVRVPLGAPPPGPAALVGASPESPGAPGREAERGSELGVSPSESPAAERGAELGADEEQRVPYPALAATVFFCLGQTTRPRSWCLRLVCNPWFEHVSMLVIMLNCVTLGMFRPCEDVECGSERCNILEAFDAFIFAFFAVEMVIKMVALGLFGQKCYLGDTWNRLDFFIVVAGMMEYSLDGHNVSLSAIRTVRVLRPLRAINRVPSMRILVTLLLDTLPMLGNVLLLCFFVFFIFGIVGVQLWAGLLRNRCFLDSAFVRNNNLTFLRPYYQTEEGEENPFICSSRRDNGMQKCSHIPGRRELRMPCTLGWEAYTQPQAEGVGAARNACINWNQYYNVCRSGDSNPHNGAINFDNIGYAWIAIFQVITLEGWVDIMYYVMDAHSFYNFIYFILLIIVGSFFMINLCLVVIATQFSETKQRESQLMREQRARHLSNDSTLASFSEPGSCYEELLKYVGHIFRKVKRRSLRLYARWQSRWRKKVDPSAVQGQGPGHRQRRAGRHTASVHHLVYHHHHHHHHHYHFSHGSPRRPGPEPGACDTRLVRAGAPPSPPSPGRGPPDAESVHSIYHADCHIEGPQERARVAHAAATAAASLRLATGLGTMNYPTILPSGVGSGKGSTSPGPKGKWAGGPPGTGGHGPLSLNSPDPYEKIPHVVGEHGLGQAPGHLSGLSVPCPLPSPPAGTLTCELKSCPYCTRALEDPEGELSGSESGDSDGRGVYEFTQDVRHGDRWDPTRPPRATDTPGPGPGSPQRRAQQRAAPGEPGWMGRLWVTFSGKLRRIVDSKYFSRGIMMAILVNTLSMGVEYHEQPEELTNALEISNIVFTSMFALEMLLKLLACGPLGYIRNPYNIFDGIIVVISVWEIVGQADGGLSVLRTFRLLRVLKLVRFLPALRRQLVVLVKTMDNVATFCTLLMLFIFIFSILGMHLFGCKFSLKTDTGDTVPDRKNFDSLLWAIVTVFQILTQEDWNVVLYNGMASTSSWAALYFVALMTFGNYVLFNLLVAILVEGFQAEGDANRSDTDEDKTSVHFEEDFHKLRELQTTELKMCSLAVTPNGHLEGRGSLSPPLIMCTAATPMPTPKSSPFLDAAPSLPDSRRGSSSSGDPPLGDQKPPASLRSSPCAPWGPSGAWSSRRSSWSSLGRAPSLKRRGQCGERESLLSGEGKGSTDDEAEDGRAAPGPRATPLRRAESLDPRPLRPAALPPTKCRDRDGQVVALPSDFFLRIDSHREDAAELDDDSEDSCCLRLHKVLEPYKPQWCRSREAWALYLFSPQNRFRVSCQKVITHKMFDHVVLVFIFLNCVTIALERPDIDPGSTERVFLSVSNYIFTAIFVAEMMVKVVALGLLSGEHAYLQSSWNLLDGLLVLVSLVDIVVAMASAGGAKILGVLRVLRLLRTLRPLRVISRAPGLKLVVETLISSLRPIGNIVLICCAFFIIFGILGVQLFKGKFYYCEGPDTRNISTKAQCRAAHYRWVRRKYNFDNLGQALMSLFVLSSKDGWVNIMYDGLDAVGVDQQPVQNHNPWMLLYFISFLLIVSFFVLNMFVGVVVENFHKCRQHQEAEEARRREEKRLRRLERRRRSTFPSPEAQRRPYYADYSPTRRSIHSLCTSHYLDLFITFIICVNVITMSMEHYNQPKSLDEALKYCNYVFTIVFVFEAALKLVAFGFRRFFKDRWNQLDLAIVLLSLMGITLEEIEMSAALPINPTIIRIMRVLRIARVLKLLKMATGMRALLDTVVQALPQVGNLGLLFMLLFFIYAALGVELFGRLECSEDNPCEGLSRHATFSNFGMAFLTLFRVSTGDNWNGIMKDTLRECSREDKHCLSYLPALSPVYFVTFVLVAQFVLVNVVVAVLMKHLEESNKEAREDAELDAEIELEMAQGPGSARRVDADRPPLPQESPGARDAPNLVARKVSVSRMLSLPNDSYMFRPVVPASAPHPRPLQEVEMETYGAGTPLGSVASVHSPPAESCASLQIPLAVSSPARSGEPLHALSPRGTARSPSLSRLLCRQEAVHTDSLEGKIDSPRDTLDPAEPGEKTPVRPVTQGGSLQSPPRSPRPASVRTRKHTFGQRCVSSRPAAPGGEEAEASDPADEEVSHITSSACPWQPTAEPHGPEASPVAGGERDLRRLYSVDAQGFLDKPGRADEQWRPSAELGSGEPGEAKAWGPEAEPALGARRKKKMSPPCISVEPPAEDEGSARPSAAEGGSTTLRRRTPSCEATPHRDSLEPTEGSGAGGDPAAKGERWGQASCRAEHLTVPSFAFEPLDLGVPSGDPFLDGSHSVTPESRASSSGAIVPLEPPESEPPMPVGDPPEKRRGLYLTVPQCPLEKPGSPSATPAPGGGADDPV

Papp A→B at 1 µM (MDR1 [1]): 45 ×10⁻⁶ cm/s
Papp B→A at 1 µM (MDR1 [2]): 44 ×10⁻⁶ cm/s
Cmax [3]: 27 nM
Tmax [4]: 6.6 h
IC50 (Cytochrome P450 2D6): 44000 nM
IC50 [6]: 33 nM
CLH [7]: 5.7 µL/min
concentration at 3 h [8]: 29 nM
microsomal CLint [11]: 37 µL/min/mg
Cmax [13]: 160 nM
bioavailability [15]: 4%
fraction unbound [16]: 0.03
IC50 [19]: 340 nM
fraction unbound [20]: 0.5
concentration at 1 h [21]: 19 nM
efflux ratio (MDR1 [22]): 1
IC50 (Cytochrome P450 2C9): 1800 nM
inhibition (Rattus norvegicus [23]): 15%
concentration at 1 h [24]: 630 nM
concentration at 3 h [25]: 1150 nM
concentration at 1 h [26]: 61 nM
concentration at 1 h [28]: 47 nM
Compound: O=C(Nc1ccc(F)cc1)N1N=C(c2ccncc2)CC1c1ccc(F)cc1 (stereo not given)
inhibition in vivo at 100 mg/kg (Rattus norvegicus [5]): 62.2%
Activity (Rattus norvegicus [9]): Toxic
IC50 [10]: 6400 nM
inhibition in vivo at 100 mg/kg (Rattus norvegicus [12]): 63.5%
Activity (Rattus norvegicus [14]): Non-Toxic
Activity (Rattus norvegicus [17]): Toxic
Activity (Rattus norvegicus [18]): Toxic
inhibition in vivo at 100 mg/kg (Rattus norvegicus [27]): > 99%
